UPR XBP1 act: activators of adaptive XBP1 UPR arm, primary screen, cell-based, CHO-XBP1 luciferase reporter, luminescence, uHTS; 330,000 tested, 0.33% active; IRE1-XBP1 UPR activation; percent of tunicamycin response, DMSO as zero; activation, % at 20 µM;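 active means versus positive control, 20 µM dose yields 30% or more activation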;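 further: 100% = tunicamycin at 10 µg/mL and 0% = DMSO only wells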
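Material: CHO cell line with stable XBP1 luciferase reporter; schedule: 16-18 h cell attachment at 37 °C, then 6 h compound exposure; signal: glow luminescence from Steady-Glo reagent; medium: serum-containing F12 medium, 10% FBS; benchmarks: tunicamycin 10 µg/mL and vehicle-only wells; read-out: percent activation relative to tunicamycin reference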
697 NFkB inh: inhibitors of PMA/ionomycin-induced NF-kB reporter, 697 cells, primary screen, B-cell NF-kB inhibitor project, cell-based, luminescence, uHTS; 697 B-cell NF-kB luciferase reporter, 16 h; inhibition, % at 4 µM; 330,000 tested, 0.33% active; AID 435022, 2010; in the data active means inhibition above about 35%
CHOP UPR activ: activators of apoptotic CHOP UPR arm, primary screen, cell-based, CHO-CHOP luciferase reporter, luminescence, uHTS | AID 449763, 2010 | activation, % at 10 µM | 330,000 tested, 0.34% active | UPR activation; percent of tunicamycin response over DMSO baseline;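 active means at 10 µM dose, activation of 40% or more, normalized to positive control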;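 further: 100% = tunicamycin at 10 µg/mL and 0% = DMSO alone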
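Evaluation: % reporter activation, DMSO baseline versus tunicamycin full activation; System: CHO-CHOP luciferase reporter cell line; Input: 500 cells/well; Incubation: 6 h compound treatment, 37 °C; Measured by: Steady-Glo luciferase luminescence; Dosing: one dose, 10 µM in 0.5% DMSO; Buffer or medium: F12 medium, 10% FBS; Benchmarks: positive tunicamycin 10 µg/mL, negative DMSO alone.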
Gli-Sufu block: Gli-Sufu pathway antagonists, primary screen, luciferase luminescence, Sufu-KO-LIGHT cells, uHTS; inhibition, % at 5 µM; Sufu-KO-LIGHT fibroblasts, Gli luciferase reporter luminescence; AID 588413, 2011; 340,000 tested, 0.74% active;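 active means inhibition above about 55%, limit read from the data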;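 further: 0% = DMSO-treated cells and 100% = wells with medium but no cells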
Jurkat NFkB inh: inhibitors of induced NF-kB luciferase reporter, primary screen, TCR NF-kB activation inhibitor project, cell-based, luminescence, uHTS | Jurkat, PMA/ionomycin-induced NF-kB luciferase reporter | inhibition, % at 4 µM | 330,000 tested, 0.53% active; in the data active means inhibition above about 50%
CHOP inh: inhibitors of CHOP promoter induction, primary screen, cell-based, unfolded protein response, luciferase reporter; CHO-K1 CHOP-promoter luciferase, tunicamycin-induced, 15-18 h; 220,000 tested, 3.8% active; inhibition, % at 10 µM; AID 2732, 2010;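 active means compounds that reduced the stress-induced luciferase reporter signal by more than about 70% of percent inhibition, limit read from the data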;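 further: 0% = tunicamycin plus vehicle and 100% = wells without tunicamycin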
* marks the source's active call; other numbers are inactive results; / = no result given. This is a sample that favours compounds with a hit; in the whole collection about 3.9% have one here.

SMILES	UPR XBP1 act	697 NFkB inh	CHOP UPR activ	Gli-Sufu block	Jurkat NFkB inh	CHOP inh
COc1ccc(C2CC(c3ccccc3)=NN2c2ccc(N)cc2)cc1 (centres undefined)	1.1	-28.1	2.6	10.1	-28.8	90.7*
CC(C)[C@H](NC(=O)OC(C)(C)C)c1nnc(SCC(=O)Nc2ccc(Br)cc2)o1	-3.1	-3.2	1.0	1.1	-1.9	73.2*
CC(C)(C)OC(=O)CNC(=O)c1[nH]cnc1C(=O)N[C@@H](Cc1ccccc1)C(=O)OC(C)(C)C	2.1	8.3	0.1	3.8	4.3	90.0*
CCC(C)(C)n1nnnc1C(c1ccccc1OC)N1CCN(C(=O)c2ccco2)CC1 (centres undefined)	-4.3	1.7	0.9	12.4	-16.1	/
Cc1c(C(=O)Nc2ccc(F)c(F)c2)oc2ccc(S(=O)(=O)N3CCCCC3)cc12	-1.2	-12.0	4.4	-0.3	6.9	75.4*
COc1ccc(CC(=O)OCC(=O)NC(=O)NC23CC4CC(CC(C4)C2)C3)cc1	-1.7	-13.5	-0.9	-2.2	3.7	95.7*
O=C(Nc1ccc(Cl)cc1)Nc1csc([N+](=O)[O-])c1	8.0	-52.5	14.4	33.4	-3.3	75.7*
CCCNS(=O)(=O)c1ccc(CCC(=O)Nc2cc(Cl)ccc2Oc2ccccc2)cc1	/	/	/	4.2	/	89.8*
CCCN(C1CCS(=O)(=O)C1)S(=O)(=O)c1cc(OC)ccc1OC (centres undefined)	-2.6	-19.8	0.2	-0.8	-4.4	/
CC1Cc2nc(SCC(=O)Nc3ccc(F)cc3)n(C)c(=O)c2S1 (centres undefined)	-0.7	-22.5	-3.4	1.2	1.4	21.2
CC(C(=O)Nc1cccnc1)c1ccc([N+](=O)[O-])cc1 (centres undefined)	0.5	-7.8	-0.7	-26.2	-3.6	13.5
CC(C)OC(=O)c1ccc(NC(=O)c2cccc(-n3cnnn3)c2)cc1	0.4	-49.9	-2.6	6.0	-31.1	/
O=S(=O)(NC1CCCC1)c1ccc(S(=O)(=O)N2CCc3ccccc32)cc1	-3.7	1.4	3.1	46.6	24.8	85.8*
C=CCN(C(=O)c1csnn1)C(C(=O)NC1CCCC1)c1ccc(OC)cc1 (centres undefined)	-5.3	12.8	0.4	22.1	12.9	/
Cc1ccccc1Nc1c([N+](=O)[O-])ccc2c1=NC1(CCCCC1)N=2	-0.4	-7.4	1.3	1.3	-7.3	75.7*
CCc1ccc(OCCCOc2ccc(C=O)cc2)cc1	0.4	3.4	-0.4	-3.7	6.7	72.5*
CCc1c(C(=O)Nc2ccncc2)csc1C	-0.6	-21.0	-1.8	-4.5	8.1	70.8*
CCc1nnc(N/N=C/c2cc(Br)c(O)cc2O)n1N	-1.8	-2.7	-0.7	5.3	15.5	/
O=C(C[N+]1(CC#Cc2ccccc2)CCCCC1)c1ccccc1	-1.5	-4.2	-2.0	11.3	-11.3	-9.1
CN(C(=O)COC(=O)c1ccc(=O)n(Cc2ccccc2)n1)c1ccccc1	1.3	7.1	-0.5	-3.9	4.3	0.4
CNC(=O)/C=C1\NC(C)(C)Cc2c1ccc1ccccc21	4.5	5.4	1.6	-2.8	6.6	36.9
CCOc1ccc(N=C2SC(C(=O)Nc3ccccc3C#N)C(N)=C2C(=O)Nc2ccc(Cl)cc2)cc1 (centres undefined)	1.2	3.1	-0.9	2.3	-0.6	75.7*
CC(C)C1N(C(=O)N(C)C)CCN1S(=O)(=O)c1ccccc1 (centres undefined)	-4.0	5.3	0.8	-28.2	3.5	/
Cc1cccc(-c2nc(-c3ccncc3)no2)c1	-4.4	-183.1	-0.6	-144.6	-95.6	/
Cn1c(SCc2ccccc2Cl)nc(C(F)(F)F)cc1=O	3.8	-11.6	0.6	4.1	-5.5	74.2*
SMILES	UPR XBP1 act	697 NFkB inh	CHOP UPR activ	Gli-Sufu block	Jurkat NFkB inh	CHOP inh
CCCc1nc2sc3c(=O)n(N)cnc3c2c2c1CCCC2	6.5	11.6	3.8	-47.1	1.5	74.0*
Cc1ccc(NC(=O)Nc2ccc3c(c2)nc(C)n3C)cc1	-0.8	-114.7	0.4	-107.4	-116.6	-16.8
O=C(Nc1ccc(Cl)cc1)Nc1cc([N+](=O)[O-])ccc1F	4.7	10.2	1.7	-10.1	-18.9	70.7*
CCCCn1c(N)c(N(CC(C)C)C(=O)c2ccc(F)c(S(=O)(=O)N3CCOCC3)c2)c(=O)[nH]c1=O	-1.4	22.1	-1.7	-9.8	-7.8	/
CC(C)(C)c1ccc(/C=N/NC(=S)NC2CCCCC2)cc1	6.0	-50.4	-0.2	3.0	-30.4	72.4*
COc1ccc(/C=N/NC(=O)c2ccc(Cl)cc2)cc1Cn1cc(Cl)cn1	-3.5	-2.1	1.5	7.3	-4.3	85.7*
O=C(Nc1cc(C(F)(F)F)ccc1Cl)C1CCN(c2nnc(-n3cccc3)s2)CC1	/	/	/	-8.5	/	83.4*
Nc1cc(=O)[nH]c(SCC(=O)N2N=C(c3ccc4ccccc4c3)CC2c2ccccc2)n1 (centres undefined)	-0.7	-23.1	-0.3	0.8	-10.1	86.3*
CCOc1ccc(C(C)=O)cc1COC(=O)CNC(=O)C12CC3CC(CC(C3)C1)C2	-2.9	-2.8	-0.9	-1.1	14.3	/
COC(=O)C1=C(C(=O)OC)SC2(S1)C(C(=O)OC)=C(C(=O)OC)SC1=C2c2cc(C)ccc2NC1(C)C	12.0	5.6	37.1	-0.5	5.6	73.2*
NC(=O)CC(NC(=O)Cc1cccc2ccccc12)c1ccc(NC2CCCCCCC2)c([N+](=O)[O-])c1 (centres undefined)	-0.6	-5.0	1.5	-15.4	10.8	74.8*
O=C(NCC(c1ccco1)N1CCN(c2ccccc2)CC1)C(=O)NC1CC1 (centres undefined)	-3.1	-22.8	-1.4	2.9	3.3	/
CCN(CC)CCNc1ccc(CO)c2sc3ccccc3c(=O)c12	-6.2	-11.5	-1.1	4.5	-26.6	14.2
CC1=C(C(=O)OC(C)C)C(c2cccnc2)C2=C(CCCC2=O)N1 (centres undefined)	0.5	-28.5	-1.8	1.9	-33.6	91.2*
CN1CCN(C(=O)OCCOCCOC(=O)N2CCN(C)CC2)CC1	/	/	/	3.4	/	/
COc1ccc(CN2C(=O)c3cccnc3C2=O)cc1S(=O)(=O)N(C)c1cccc(C)c1	-1.0	-0.5	0.8	-14.4	0.6	/
O=C1O/C(=C/c2ccccc2)N=C1c1ccccc1	-1.9	-21.6	0.7	1.0	-2.2	87.2*
CCOC(=O)c1c(-c2ccc(C)o2)csc1NC(=O)CN(C)CC(=O)Nc1ccc(C)cc1	-2.1	-2.2	0.6	9.8	9.0	89.4*
COc1ccc(/C=C/C(=O)NCc2cccnc2)cc1	-0.9	4.5	1.6	-0.7	-17.4	15.0
COc1ccccc1-n1nnnc1SCC(=O)Nc1cc(C)on1	0.2	15.5	-3.6	-1.1	3.9	70.2*
O=C(Cn1nnc(-c2ccccc2Cl)n1)N/N=C/c1ccc(-c2cccc(Cl)c2)o1	-2.3	-11.5	-0.1	-3.0	-14.1	74.1*

Assay outcomes (PubChem BioAssay)
